{
  "source": "ChEMBL document CHEMBL4033639",
  "about": "“Synthesis, biochemical evaluation, and molecular modeling studies of aryl and arylalkyl di-n-butyl phosphates, effective butyrylcholinesterase inhibitors” (Bioorg Med Chem, 2017)",
  "key": {"[1]": {"target": "Cholinesterase (Equus caballus) (UniProt P81908)", "sequence (P81908 whole entry)": "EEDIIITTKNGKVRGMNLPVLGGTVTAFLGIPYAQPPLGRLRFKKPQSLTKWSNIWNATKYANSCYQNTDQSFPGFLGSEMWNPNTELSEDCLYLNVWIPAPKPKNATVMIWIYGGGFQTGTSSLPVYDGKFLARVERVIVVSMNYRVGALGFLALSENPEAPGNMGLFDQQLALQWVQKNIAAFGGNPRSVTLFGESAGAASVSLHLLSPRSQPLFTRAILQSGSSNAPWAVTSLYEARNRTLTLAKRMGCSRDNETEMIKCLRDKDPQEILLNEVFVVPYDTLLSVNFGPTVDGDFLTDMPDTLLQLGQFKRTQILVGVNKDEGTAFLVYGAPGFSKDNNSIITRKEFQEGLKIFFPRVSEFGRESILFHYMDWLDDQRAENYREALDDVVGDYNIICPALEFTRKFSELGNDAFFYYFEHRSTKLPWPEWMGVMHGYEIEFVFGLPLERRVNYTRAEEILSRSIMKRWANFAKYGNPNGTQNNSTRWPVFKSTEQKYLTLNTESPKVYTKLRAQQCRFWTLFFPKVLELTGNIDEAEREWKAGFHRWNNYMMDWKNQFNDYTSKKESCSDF", "experiment": "Reversible inhibition of horse serum BChE at Ki using 25 mM of butyrylthiocholine as substrate preincubated for 1 min followed by substrate addition by spectrophotometry relative to control"}, "Bos taurus": {"species": "Bos taurus", "experiment": "Inhibition of bovine pancreas alpha-chymotrypsin using N-benzoyl-l-tyrosine ethyl ester as substrate by spectrophotometry relative to control", "summary_of_the_method": "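Enzyme (fresh 5 units/mL stock in ice-cold 1 mM HCl) added to start; initial rates read continuously at 256 nm, no-enzyme background subtracted. Rate with compound divided by control rate; at least two determinations with independently prepared inhibitor solutions, averaged.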"}, "Cholinesterase": {"target": "Cholinesterase (Equus caballus, UniProt P81908)", "sequence (P81908 whole entry)": "as above", "experiment": "Inhibition of horse serum BChE using butyrylthiocholine as substrate by spectrophotometry", "summary_of_the_method": "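Initial rates monitored continuously at 412 nm (ε 14,150 M-1 cm-1), background from no-enzyme reaction. KI from dependence of observed rate constant on inhibitor concentration (typically twelve); at least three determinations averaged.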"}, "[2]": {"target": "Cholinesterase (Equus caballus) (UniProt P81908)", "experiment": "Inhibition of horse serum BChE at 500 uM using butyrylthiocholine as substrate by spectrophotometry relative to control", "summary_of_the_method": "(§1)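 Ellman method at 25 °C: 100 mM sodium phosphate pH 7.5, 1 mM MgCl2, 0.2 mM DTNB, BSA, 100 µM butyrylthiocholine, 2% methanol. Inhibitor 500 µM final; reaction started with equine serum BChE (10 nM final); initial rates at 412 nm. Rate divided by 2% methanol no-inhibitor control; at least three determinations with independently prepared inhibitor solutions, averaged.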"}, "[3]": {"target": "Acetylcholinesterase (Electrophorus electricus) (UniProt O42275)", "sequence (O42275 24-633 limits assumed)": "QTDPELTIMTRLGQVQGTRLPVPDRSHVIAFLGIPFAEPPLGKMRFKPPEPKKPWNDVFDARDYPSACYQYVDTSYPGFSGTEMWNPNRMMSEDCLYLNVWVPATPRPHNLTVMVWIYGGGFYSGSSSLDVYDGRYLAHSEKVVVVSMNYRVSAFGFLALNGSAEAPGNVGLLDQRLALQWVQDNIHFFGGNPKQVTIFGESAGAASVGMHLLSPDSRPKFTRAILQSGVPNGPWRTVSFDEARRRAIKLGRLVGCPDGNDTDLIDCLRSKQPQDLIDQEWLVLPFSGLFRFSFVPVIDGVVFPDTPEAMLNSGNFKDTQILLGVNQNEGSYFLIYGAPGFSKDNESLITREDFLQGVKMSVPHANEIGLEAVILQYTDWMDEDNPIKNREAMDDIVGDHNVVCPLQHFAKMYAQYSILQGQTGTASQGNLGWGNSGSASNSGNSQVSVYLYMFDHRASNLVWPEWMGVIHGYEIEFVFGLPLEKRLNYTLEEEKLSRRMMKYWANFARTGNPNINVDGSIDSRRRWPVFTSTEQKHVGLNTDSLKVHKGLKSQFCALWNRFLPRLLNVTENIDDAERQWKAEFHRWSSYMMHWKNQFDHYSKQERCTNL", "experiment": "Inhibition of electric eel AChE at 500 uM using acetylthiocholine as substrate by spectrophotometry relative to control", "summary_of_the_method": "as §1, with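 “acetylthiocholine,” for “butyrylthiocholine,”, “AChE” for “equine serum BChE”, “rates monitored” for “rates”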"}},
  "data": [
    {"smiles": "CCCCOP(=O)(OCCCC)Oc1cccc2ccccc12", "values": [
      {"measurement": "fold change (FC)", "setting": "[1]", "value": 0.71},
      {"measurement": "fold change (FC)", "setting": "Bos taurus", "value": 0.93},
      {"measurement": "Ki", "setting": "Cholinesterase", "value": 22, "unit": "µM"},
      {"measurement": "fold change (FC)", "setting": "[2]", "value": 0.21},
      {"measurement": "fold change (FC)", "setting": "[3]", "value": 1.07}
    ]},
    {"smiles": "CCCCOP(=O)(OCCCC)OCc1ccccc1C", "values": [
      {"measurement": "fold change (FC)", "setting": "[1]", "value": 0.95},
      {"measurement": "fold change (FC)", "setting": "Bos taurus", "value": 0.94},
      {"measurement": "Ki", "setting": "Cholinesterase", "value": 72, "unit": "µM"},
      {"measurement": "fold change (FC)", "setting": "[2]", "value": 0.04},
      {"measurement": "fold change (FC)", "setting": "[3]", "value": 0.98}
    ]},
    {"smiles": "CCCCOP(=O)(OCCCC)Oc1ccc(C)cc1", "values": [
      {"measurement": "fold change (FC)", "setting": "[1]", "value": 0.94},
      {"measurement": "fold change (FC)", "setting": "Bos taurus", "value": 0.96},
      {"measurement": "Ki", "setting": "Cholinesterase", "value": 8, "unit": "µM"},
      {"measurement": "fold change (FC)", "setting": "[2]", "value": 0.02},
      {"measurement": "fold change (FC)", "setting": "[3]", "value": 0.89}
    ]},
    {"smiles": "CCOP(=O)(OCC)Oc1ccc2ccccc2c1", "values": [
      {"measurement": "Ki", "setting": "Cholinesterase", "value": 147, "unit": "µM"}
    ]},
    {"smiles": "CCOP(=O)(OCC)Oc1cc(C)cc(C)c1", "values": [
      {"measurement": "Ki", "setting": "Cholinesterase", "value": 583, "unit": "µM"}
    ]},
    {"smiles": "CCOP(=O)(OCC)Oc1ccccc1", "note": "[PHOSPHORIC ACID DIETHYL ESTER PHENYL ESTER]", "values": [
      {"measurement": "Ki", "setting": "Cholinesterase", "value": 1590, "unit": "µM"}
    ]},
    {"smiles": "CCCCCOP(=O)(OCCCCC)Oc1ccccc1", "values": [
      {"measurement": "Ki", "setting": "Cholinesterase", "value": 6, "unit": "µM"}
    ]},
    {"smiles": "CCCCOP(=O)(OCCCC)Oc1cc(C)cc(C)c1", "values": [
      {"measurement": "fold change (FC)", "setting": "[1]", "value": 0.83},
      {"measurement": "fold change (FC)", "setting": "Bos taurus", "value": 0.95},
      {"measurement": "Ki", "setting": "Cholinesterase", "value": 1, "unit": "µM"},
      {"measurement": "fold change (FC)", "setting": "[2]", "value": 0.01},
      {"measurement": "fold change (FC)", "setting": "[3]", "value": 1}
    ]},
    {"smiles": "CCCCOP(=O)(OCCCC)Oc1ccccc1", "values": [
      {"measurement": "Ki", "setting": "Cholinesterase", "value": "45 to 80", "unit": "µM"}
    ]},
    {"smiles": "CCCCOP(=O)(OCCCC)Oc1cc(C)c(C)c(C)c1", "values": [
      {"measurement": "fold change (FC)", "setting": "[1]", "value": 0.88},
      {"measurement": "fold change (FC)", "setting": "Bos taurus", "value": 0.84},
      {"measurement": "Ki", "setting": "Cholinesterase", "value": 11, "unit": "µM"},
      {"measurement": "fold change (FC)", "setting": "[2]", "value": 0.09},
      {"measurement": "fold change (FC)", "setting": "[3]", "value": 1.09}
    ]},
    {"smiles": "CCCCOP(=O)(OCCCC)OCc1cccc(C)c1", "values": [
      {"measurement": "fold change (FC)", "setting": "[1]", "value": 0.95},
      {"measurement": "fold change (FC)", "setting": "Bos taurus", "value": 0.94},
      {"measurement": "Ki", "setting": "Cholinesterase", "value": 24, "unit": "µM"},
      {"measurement": "fold change (FC)", "setting": "[2]", "value": 0.12},
      {"measurement": "fold change (FC)", "setting": "[3]", "value": 0.86}
    ]},
    {"smiles": "CCCCOP(=O)(OCCCC)OCc1ccc(C)cc1", "values": [
      {"measurement": "fold change (FC)", "setting": "[1]", "value": 0.92},
      {"measurement": "fold change (FC)", "setting": "Bos taurus", "value": 0.92},
      {"measurement": "Ki", "setting": "Cholinesterase", "value": 14, "unit": "µM"},
      {"measurement": "fold change (FC)", "setting": "[2]", "value": 0.04},
      {"measurement": "fold change (FC)", "setting": "[3]", "value": 0.87}
    ]},
    {"smiles": "CCCCOP(=O)(OCCCC)Oc1ccc2ccccc2c1", "values": [
      {"measurement": "fold change (FC)", "setting": "[1]", "value": 0.8},
      {"measurement": "fold change (FC)", "setting": "Bos taurus", "value": 0.76},
      {"measurement": "Ki", "setting": "Cholinesterase", "value": 1.9, "unit": "µM"},
      {"measurement": "fold change (FC)", "setting": "[2]", "value": 0.01},
      {"measurement": "fold change (FC)", "setting": "[3]", "value": 1.05}
    ]},
    {"smiles": "CCCCOP(=O)(OCCCC)Oc1ccccc1C", "values": [
      {"measurement": "fold change (FC)", "setting": "[1]", "value": 0.91},
      {"measurement": "fold change (FC)", "setting": "Bos taurus", "value": 0.92},
      {"measurement": "Ki", "setting": "Cholinesterase", "value": 50, "unit": "µM"},
      {"measurement": "fold change (FC)", "setting": "[2]", "value": 0.27},
      {"measurement": "fold change (FC)", "setting": "[3]", "value": 0.99}
    ]},
    {"smiles": "CCCCOP(=O)(OCCCC)OCc1ccccc1", "values": [
      {"measurement": "fold change (FC)", "setting": "[1]", "value": 0.92},
      {"measurement": "fold change (FC)", "setting": "Bos taurus", "value": 0.97},
      {"measurement": "Ki", "setting": "Cholinesterase", "value": 2, "unit": "µM"},
      {"measurement": "fold change (FC)", "setting": "[2]", "value": 0.01},
      {"measurement": "fold change (FC)", "setting": "[3]", "value": 1}
    ]},
    {"smiles": "CCCCOP(=O)(OCCCC)Oc1cccc(C)c1", "values": [
      {"measurement": "fold change (FC)", "setting": "[1]", "value": 0.94},
      {"measurement": "fold change (FC)", "setting": "Bos taurus", "value": 0.89},
      {"measurement": "Ki", "setting": "Cholinesterase", "value": 16, "unit": "µM"},
      {"measurement": "fold change (FC)", "setting": "[2]", "value": 0.15},
      {"measurement": "fold change (FC)", "setting": "[3]", "value": 0.99}
    ]},
    {"smiles": "CCCOP(=O)(OCCC)Oc1ccccc1", "values": [
      {"measurement": "Ki", "setting": "Cholinesterase", "value": "45 to 80", "unit": "µM"}
    ]},
    {"smiles": "CCCCOP(=O)(OCCCC)OCCc1ccccc1", "values": [
      {"measurement": "fold change (FC)", "setting": "[1]", "value": 0.97},
      {"measurement": "fold change (FC)", "setting": "Bos taurus", "value": 0.89},
      {"measurement": "Ki", "setting": "Cholinesterase", "value": 53, "unit": "µM"},
      {"measurement": "fold change (FC)", "setting": "[2]", "value": 0.11},
      {"measurement": "fold change (FC)", "setting": "[3]", "value": 1.02}
    ]},
    {"smiles": "CCCCOP(=O)(OCCCC)Oc1ccc(C)c(C)c1", "values": [
      {"measurement": "fold change (FC)", "setting": "[1]", "value": 0.93},
      {"measurement": "fold change (FC)", "setting": "Bos taurus", "value": 0.94},
      {"measurement": "Ki", "setting": "Cholinesterase", "value": 9, "unit": "µM"},
      {"measurement": "fold change (FC)", "setting": "[2]", "value": 0.04},
      {"measurement": "fold change (FC)", "setting": "[3]", "value": 1.04}
    ]}
  ]
}
